Laboratory results as given in ChEMBL document CHEMBL4359830, “Discovery and structure-activity relationship of novel diphenylthiazole derivatives as BTK inhibitor with potent activity against B cell lymphoma cell lines” (Eur J Med Chem, 2019).
Calls of active or inactive are those of the source. The calls are words filed in the database; no cut-off is given here.

Assays:
[1] = test system: Raji; assay: Induction of apoptosis in human Raji cells assessed as early apoptotic cells at 1 uM measured after 15 mins by Annexin-V-APC staining-based flow cytometric analysis (reference value: 0.021 %); format: functional
[2] = molecular target: Tyrosine-protein kinase BTK (Homo sapiens, UniProt Q06187); assay: Inhibition of BTK in anti-IgM-stimulated human Raji cells assessed as decrease in auto-phosphorylation at Y223 residue at 5 uM after 48 hrs by Western blot analysis; format: cell-based
Sequence of Tyrosine-protein kinase BTK (Homo sapiens, UniProt Q06187) (Q06187 whole entry): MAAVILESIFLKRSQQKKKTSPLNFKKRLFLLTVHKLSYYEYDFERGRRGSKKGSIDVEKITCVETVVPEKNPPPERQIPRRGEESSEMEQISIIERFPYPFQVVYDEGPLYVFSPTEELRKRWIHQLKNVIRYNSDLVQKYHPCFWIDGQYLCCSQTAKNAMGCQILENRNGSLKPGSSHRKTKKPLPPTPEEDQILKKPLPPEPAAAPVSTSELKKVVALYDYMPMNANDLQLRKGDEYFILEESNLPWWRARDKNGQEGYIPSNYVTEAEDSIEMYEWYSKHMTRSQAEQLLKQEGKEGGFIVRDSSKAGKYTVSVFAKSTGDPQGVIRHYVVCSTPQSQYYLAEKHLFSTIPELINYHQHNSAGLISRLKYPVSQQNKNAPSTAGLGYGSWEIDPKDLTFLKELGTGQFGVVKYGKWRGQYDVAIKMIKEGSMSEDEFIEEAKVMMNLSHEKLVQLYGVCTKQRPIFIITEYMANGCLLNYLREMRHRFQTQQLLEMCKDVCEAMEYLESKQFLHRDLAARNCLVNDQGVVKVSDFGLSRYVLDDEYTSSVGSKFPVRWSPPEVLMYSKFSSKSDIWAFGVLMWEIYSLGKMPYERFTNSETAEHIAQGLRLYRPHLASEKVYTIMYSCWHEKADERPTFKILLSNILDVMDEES
How it was run: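 Cells were stimulated with anti-IgM and exposed to serial dilutions for 48 h. Lysis was in 2× Laemmli buffer with 2.5% β-mercaptoethanol at 4 °C for 15 min, then boiling for 5 min. Proteins were separated on 10% SDS-PAGE and moved to nitrocellulose. Blots were probed overnight (12–18 h, 4 °C) with phospho-BTK Tyr223, phospho-PLCγ2 Tyr1217 and β-actin antibodies (1:1000), then anti-rabbit HRP, with chemiluminescent detection.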

[3] = test system: Ramos; assay: Induction of apoptosis in human Ramos cells assessed as early apoptotic cells at 3 uM measured after 15 mins by Annexin-V-APC staining-based flow cytometric analysis (reference value: 0.14 %); format: functional
[4] = test system: Raji; assay: Cell cycle arrest in human Raji cells assessed as accumulation at S phase at 0.1 uM measured after 48 hrs by propidium iodide/RNase staining based flow cytometric analysis (reference value: 33.18 %); format: functional
[5] = test system: Ramos; assay: Induction of apoptosis in human Ramos cells assessed as necrotic cells at 5 uM measured after 15 mins by Annexin-V-APC staining-based flow cytometric analysis (reference value: 1.50 %); format: functional
[6] = test system: Raji; assay: Induction of apoptosis in human Raji cells assessed as viable cells at 5 uM measured after 15 mins by Annexin-V-APC staining-based flow cytometric analysis (reference value: 97.5 %); format: functional; conditions: Homo sapiens, Raji, 0.25 h; read-out: Activity
[7] = test system: Ramos; assay: Induction of apoptosis in human Ramos cells assessed as early apoptotic cells at 0.1 uM measured after 15 mins by Annexin-V-APC staining-based flow cytometric analysis (reference value: 0.14 %); format: functional
[8] = test system: Ramos; assay: Induction of apoptosis in human Ramos cells assessed as late apoptotic cells at 5 uM measured after 15 mins by Annexin-V-APC staining-based flow cytometric analysis (reference value: 1.85 %); format: functional
[9] = test system: Ramos; assay: Induction of apoptosis in human Ramos cells assessed as early apoptotic cells at 5 uM measured after 15 mins by Annexin-V-APC staining-based flow cytometric analysis (reference value: 0.14 %); format: functional
[10] = test system: Ramos; assay: Induction of apoptosis in human Ramos cells assessed as viable cells at 1 uM measured after 15 mins by Annexin-V-APC staining-based flow cytometric analysis (reference value: 96.5 %); format: functional; conditions: 0.25 h, read-out: Activity
[11] = test system: Ramos; assay: Induction of apoptosis in human Ramos cells assessed as viable cells at 0.1 uM measured after 15 mins by Annexin-V-APC staining-based flow cytometric analysis (reference value: 96.5 %); format: functional; conditions: 0.25 h, read-out: Activity
[12] = test system: Raji; assay: Cell cycle arrest in human Raji cells assessed as accumulation at G2/M phase at 5 uM measured after 48 hrs by propidium iodide/RNase staining based flow cytometric analysis (reference value: 18.14 %); format: functional
[13] = test system: Ramos; assay: Cell cycle arrest in human Ramos cells assessed as accumulation at S phase at 0.1 uM measured after 48 hrs by propidium iodide/RNase staining based flow cytometric analysis (reference value: 56.35 %); format: functional
[14] = test system: Ramos; assay: Cell cycle arrest in human Ramos cells assessed as accumulation at G0/G1 phase at 0.1 uM measured after 48 hrs by propidium iodide/RNase staining based flow cytometric analysis (reference value: 37.66 %); format: functional
[15] = test system: Ramos; assay: Induction of apoptosis in human Ramos cells assessed as late apoptotic cells at 3 uM measured after 15 mins by Annexin-V-APC staining-based flow cytometric analysis (reference value: 1.85 %); format: functional
[16] = test system: Raji; assay: Induction of apoptosis in human Raji cells assessed as necrotic cells at 0.1 uM measured after 15 mins by Annexin-V-APC staining-based flow cytometric analysis (reference value: 1.87 %); format: functional
[17] = test system: Ramos; assay: Induction of apoptosis in human Ramos cells assessed as early apoptotic cells at 1 uM measured after 15 mins by Annexin-V-APC staining-based flow cytometric analysis (reference value: 0.14 %); format: functional
[18] = test system: Raji; assay: Cell cycle arrest in human Raji cells assessed as accumulation at G0/G1 phase at 1 uM measured after 48 hrs by propidium iodide/RNase staining based flow cytometric analysis (reference value: 48.68 %); format: functional
[19] = test system: Ramos; assay: Cell cycle arrest in human Ramos cells assessed as accumulation at G0/G1 phase at 5 uM measured after 48 hrs by propidium iodide/RNase staining based flow cytometric analysis (reference value: 37.66 %); format: functional
[20] = test system: Raji; assay: Induction of apoptosis in human Raji cells assessed as late apoptotic cells at 1 uM measured after 15 mins by Annexin-V-APC staining-based flow cytometric analysis (reference value: 0.57 %); format: functional
[21] = test system: Ramos; assay: Induction of apoptosis in human Ramos cells assessed as late apoptotic cells at 1 uM measured after 15 mins by Annexin-V-APC staining-based flow cytometric analysis (reference value: 1.85 %); format: functional
[22] = molecular target: Tyrosine-protein kinase BTK (Homo sapiens, UniProt Q06187, C481S); assay: Inhibition of human recombinant full length N-terminal His tagged BTK C481S mutant expressed in baculovirus infected Sf9 cells using poly (Glu,Tyr) 4:1 as substrate measured after 60 mins in presence of ATP by ADP-Glo kinase assay
Sequence of Tyrosine-protein kinase BTK (Homo sapiens, UniProt Q06187, C481S) (Q06187 2-659 C481S limits assumed): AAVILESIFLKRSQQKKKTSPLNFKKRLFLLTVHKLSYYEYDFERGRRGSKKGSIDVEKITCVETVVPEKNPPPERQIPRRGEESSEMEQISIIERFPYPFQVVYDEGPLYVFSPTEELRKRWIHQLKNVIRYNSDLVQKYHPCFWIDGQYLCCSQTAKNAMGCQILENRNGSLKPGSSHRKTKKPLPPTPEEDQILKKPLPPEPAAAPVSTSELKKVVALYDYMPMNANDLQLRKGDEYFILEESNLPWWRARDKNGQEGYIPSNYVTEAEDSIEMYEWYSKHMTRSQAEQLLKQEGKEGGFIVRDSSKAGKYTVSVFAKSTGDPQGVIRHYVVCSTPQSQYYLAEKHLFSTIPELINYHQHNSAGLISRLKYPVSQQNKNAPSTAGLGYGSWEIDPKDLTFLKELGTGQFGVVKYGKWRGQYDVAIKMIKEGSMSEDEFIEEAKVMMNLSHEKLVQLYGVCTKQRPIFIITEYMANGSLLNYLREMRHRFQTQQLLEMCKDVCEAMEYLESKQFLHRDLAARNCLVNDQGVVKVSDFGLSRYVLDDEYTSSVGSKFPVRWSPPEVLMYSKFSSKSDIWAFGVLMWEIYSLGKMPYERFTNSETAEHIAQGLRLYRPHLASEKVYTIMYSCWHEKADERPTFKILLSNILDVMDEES

[23] = test system: Ramos; assay: Cell cycle arrest in human Ramos cells assessed as accumulation at G0/G1 phase at 1 uM measured after 48 hrs by propidium iodide/RNase staining based flow cytometric analysis (reference value: 37.66 %); format: functional
[24] = test system: Ramos; assay: Induction of apoptosis in human Ramos cells assessed as necrotic cells at 1 uM measured after 15 mins by Annexin-V-APC staining-based flow cytometric analysis (reference value: 1.50 %); format: functional
[25] = test system: Raji; assay: Cell cycle arrest in human Raji cells assessed as accumulation at G0/G1 phase at 0.1 uM measured after 48 hrs by propidium iodide/RNase staining based flow cytometric analysis (reference value: 48.68 %); format: functional
[26] = test system: Raji; assay: Cell cycle arrest in human Raji cells assessed as accumulation at S phase at 5 uM measured after 48 hrs by propidium iodide/RNase staining based flow cytometric analysis (reference value: 33.18 %); format: functional
[27] = test system: Raji; assay: Induction of apoptosis in human Raji cells assessed as late apoptotic cells at 3 uM measured after 15 mins by Annexin-V-APC staining-based flow cytometric analysis (reference value: 0.57 %); format: functional
[28] = test system: Raji; assay: Cell cycle arrest in human Raji cells assessed as accumulation at G2/M phase at 1 uM measured after 48 hrs by propidium iodide/RNase staining based flow cytometric analysis (reference value: 18.14 %); format: functional
[29] = test system: Raji; assay: Induction of apoptosis in human Raji cells assessed as early apoptotic cells at 5 uM measured after 15 mins by Annexin-V-APC staining-based flow cytometric analysis (reference value: 0.021 %); format: functional
[30] = test system: Raji; assay: Induction of apoptosis in human Raji cells assessed as necrotic cells at 3 uM measured after 15 mins by Annexin-V-APC staining-based flow cytometric analysis (reference value: 1.87 %); format: functional
[31] = test system: Raji; assay: Induction of apoptosis in human Raji cells assessed as viable cells at 0.1 uM measured after 15 mins by Annexin-V-APC staining-based flow cytometric analysis (reference value: 97.5 %); format: functional; conditions: 0.25 h, read-out: Activity

CN1CCN(c2ccc(Nc3nc(-c4cccc(NC(=O)c5ccc(F)c(Cl)c5)c4)sc3C(N)=O)cc2)CC1
Activity [1]: 0% | inhibition [2]: Active | Activity [3]: 0.052% | Activity [4]: 33.63% | Activity [5]: 25.7% | viability at 5 µM [6]: 0.15% | Activity [7]: 0.072% | Activity [8]: 72.4% | Activity [9]: 0.28% | viability at 1 µM [10]: 95.7% | viability at 0.1 µM [11]: 96.4% | Activity [12]: 16.19% | Activity [13]: 51.54% | Activity [14]: 40.13% | Activity [15]: 6.43% | Activity [16]: 1.76% | Activity [17]: 0.051% | Activity [18]: 54% | Activity [19]: 83.68% | Activity [20]: 0.53% | Activity [21]: 2.23% | IC50 [22]: 61 nM | Activity [23]: 55.48% | Activity [24]: 2.04% | Activity [25]: 47.04% | Activity [26]: 1.26% | Activity [27]: 1.52% | Activity [28]: 24.53% | Activity [29]: 0.091% | Activity [30]: 2.91% | viability at 0.1 µM [31]: 97.8%
